Reference: ChEMBL document CHEMBL4330096, “Discovery of potent and selective 5-azaindazole inhibitors of leucine-rich repeat kinase 2 (LRRK2) - Part 1” (Bioorg Med Chem Lett, 2019)

How the values were obtained:
[1] = molecular target: Protein kinase C alpha type (Homo sapiens) (UniProt P17252); assay: Inhibition of PKCa (unknown origin) at 10 uM relative to control
Procedure, shortened: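 Single-concentration screen of each compound against a 59-protein-kinase panel, run at 10 µM or 1 µM. Activity relative to control is shown as a heat map across the panel.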

[2] = molecular target: Casein kinase 2 (Homo sapiens) (UniProt P67870+P68400+P19784+Q8NEV1); assay: Inhibition of CK2 (unknown origin) at 10 uM relative to control; format: protein assay
Procedure, shortened: (§1)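 Single-point screen of each compound against a panel of 59 protein kinases, at 1 or 10 μM. The panel data are also summarised as a rescaled geometric mean selectivity score.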

[3] = molecular target: AMP-activated protein kinase, AMPK (Homo sapiens) (UniProt P54646+O43741+P54619+Q9UGJ0+Q9Y478+Q13131+Q9UGI9); assay: Inhibition of AMPK (unknown origin) at 10 uM relative to control; format: protein-complex assay; procedure, shortened: as §1
[4] = molecular target: T1, Serine/threonine-protein kinase BRSK2 (Homo sapiens) (UniProt Q8IWQ3); assay: Inhibition of BRSK2 (unknown origin) at 10 uM relative to control; procedure, shortened: as §1
T1 sequence (whole entry): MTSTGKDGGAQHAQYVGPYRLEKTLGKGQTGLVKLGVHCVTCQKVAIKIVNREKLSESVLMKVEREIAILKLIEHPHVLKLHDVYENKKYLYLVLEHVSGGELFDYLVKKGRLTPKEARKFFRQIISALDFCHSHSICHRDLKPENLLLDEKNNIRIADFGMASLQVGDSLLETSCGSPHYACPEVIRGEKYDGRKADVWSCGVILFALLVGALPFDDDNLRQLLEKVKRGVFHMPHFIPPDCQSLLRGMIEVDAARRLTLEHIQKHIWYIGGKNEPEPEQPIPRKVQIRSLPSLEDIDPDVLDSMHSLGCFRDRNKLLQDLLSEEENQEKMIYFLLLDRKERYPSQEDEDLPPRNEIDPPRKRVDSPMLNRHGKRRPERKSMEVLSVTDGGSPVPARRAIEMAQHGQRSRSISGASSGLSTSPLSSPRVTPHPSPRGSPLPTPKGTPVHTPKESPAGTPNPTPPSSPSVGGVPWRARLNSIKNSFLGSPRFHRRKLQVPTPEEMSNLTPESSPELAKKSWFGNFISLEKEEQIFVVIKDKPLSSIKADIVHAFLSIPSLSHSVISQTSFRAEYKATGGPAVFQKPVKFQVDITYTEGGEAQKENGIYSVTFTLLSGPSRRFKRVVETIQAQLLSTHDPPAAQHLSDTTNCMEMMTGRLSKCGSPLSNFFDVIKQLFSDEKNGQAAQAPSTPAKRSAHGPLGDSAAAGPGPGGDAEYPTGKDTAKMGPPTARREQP

[5] = molecular target: Ribosomal protein S6 kinase alpha-3 (Homo sapiens) (UniProt P51812); assay: Inhibition of RSK2 (unknown origin) at 10 uM relative to control
Chain of Ribosomal protein S6 kinase alpha-3 (Homo sapiens) (P51812 whole entry): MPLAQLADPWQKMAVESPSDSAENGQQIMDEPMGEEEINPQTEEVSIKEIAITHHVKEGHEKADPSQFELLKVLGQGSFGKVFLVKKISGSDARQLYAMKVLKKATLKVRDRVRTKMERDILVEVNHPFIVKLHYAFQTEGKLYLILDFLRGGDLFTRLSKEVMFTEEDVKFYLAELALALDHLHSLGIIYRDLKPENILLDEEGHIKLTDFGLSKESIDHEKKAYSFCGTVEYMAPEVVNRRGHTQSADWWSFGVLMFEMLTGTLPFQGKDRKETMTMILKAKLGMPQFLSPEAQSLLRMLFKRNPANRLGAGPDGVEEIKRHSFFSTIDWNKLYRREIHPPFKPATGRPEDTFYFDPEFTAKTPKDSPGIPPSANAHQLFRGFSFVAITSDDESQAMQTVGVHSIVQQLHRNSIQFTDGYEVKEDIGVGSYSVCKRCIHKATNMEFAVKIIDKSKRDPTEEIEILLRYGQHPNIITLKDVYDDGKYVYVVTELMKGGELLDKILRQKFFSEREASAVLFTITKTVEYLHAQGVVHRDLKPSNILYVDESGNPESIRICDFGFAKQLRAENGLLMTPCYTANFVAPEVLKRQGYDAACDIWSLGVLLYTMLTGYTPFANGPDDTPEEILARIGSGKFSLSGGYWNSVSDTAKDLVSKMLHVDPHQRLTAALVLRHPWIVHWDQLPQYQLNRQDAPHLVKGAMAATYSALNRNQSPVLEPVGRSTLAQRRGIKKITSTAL
Procedure, shortened: (§2)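 Single-concentration screen across a panel of 59 protein kinases, with each compound tested at one fixed concentration. The read-out is residual kinase activity relative to control. Panel results are also condensed into a rescaled geometric mean (RGM) selectivity score.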

[6] = molecular target: Proto-oncogene tyrosine-protein kinase Src (Homo sapiens) (UniProt P12931); assay: Inhibition of Src (unknown origin) at 10 uM relative to control; procedure, shortened: as §2
Chain of Proto-oncogene tyrosine-protein kinase Src (Homo sapiens) (P12931 2-536 limits assumed): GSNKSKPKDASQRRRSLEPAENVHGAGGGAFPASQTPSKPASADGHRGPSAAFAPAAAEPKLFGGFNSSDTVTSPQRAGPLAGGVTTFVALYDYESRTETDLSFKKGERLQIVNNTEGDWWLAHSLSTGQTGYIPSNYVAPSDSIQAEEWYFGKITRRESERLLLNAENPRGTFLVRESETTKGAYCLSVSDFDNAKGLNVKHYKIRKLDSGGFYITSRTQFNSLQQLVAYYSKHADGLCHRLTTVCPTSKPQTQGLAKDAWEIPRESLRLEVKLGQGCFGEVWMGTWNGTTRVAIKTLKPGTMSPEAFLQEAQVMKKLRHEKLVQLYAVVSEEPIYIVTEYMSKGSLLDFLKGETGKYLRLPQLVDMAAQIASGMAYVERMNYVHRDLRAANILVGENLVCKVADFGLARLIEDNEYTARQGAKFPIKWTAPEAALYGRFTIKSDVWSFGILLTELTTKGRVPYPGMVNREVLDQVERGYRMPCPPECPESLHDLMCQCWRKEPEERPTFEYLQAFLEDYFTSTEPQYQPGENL

[7] = molecular target: Mitogen-activated protein kinase 1 (Homo sapiens) (UniProt P28482); assay: Inhibition of ERK2 (unknown origin) at 10 uM relative to control; procedure, shortened: as §1
Chain of Mitogen-activated protein kinase 1 (Homo sapiens) (P28482 whole entry): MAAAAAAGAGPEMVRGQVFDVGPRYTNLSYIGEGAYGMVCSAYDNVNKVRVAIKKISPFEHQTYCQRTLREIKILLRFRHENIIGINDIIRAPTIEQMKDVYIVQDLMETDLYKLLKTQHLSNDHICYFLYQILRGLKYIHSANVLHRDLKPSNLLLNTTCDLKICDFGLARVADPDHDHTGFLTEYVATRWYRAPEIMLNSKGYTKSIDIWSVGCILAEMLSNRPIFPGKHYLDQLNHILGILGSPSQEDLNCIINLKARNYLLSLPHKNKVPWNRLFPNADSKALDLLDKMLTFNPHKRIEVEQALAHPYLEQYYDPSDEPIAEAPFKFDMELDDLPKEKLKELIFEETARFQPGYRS

[8] = molecular target: Tyrosine-protein kinase SYK (Homo sapiens) (UniProt P43405); assay: Inhibition of SYK (unknown origin) at 10 uM relative to control; procedure, shortened: as §2
[9] = molecular target: T2, Ephrin type-B receptor 3 (Homo sapiens) (UniProt P54753); assay: Inhibition of EPHB3 (unknown origin) at 10 uM relative to control; procedure, shortened: as §1
T2 sequence (whole entry): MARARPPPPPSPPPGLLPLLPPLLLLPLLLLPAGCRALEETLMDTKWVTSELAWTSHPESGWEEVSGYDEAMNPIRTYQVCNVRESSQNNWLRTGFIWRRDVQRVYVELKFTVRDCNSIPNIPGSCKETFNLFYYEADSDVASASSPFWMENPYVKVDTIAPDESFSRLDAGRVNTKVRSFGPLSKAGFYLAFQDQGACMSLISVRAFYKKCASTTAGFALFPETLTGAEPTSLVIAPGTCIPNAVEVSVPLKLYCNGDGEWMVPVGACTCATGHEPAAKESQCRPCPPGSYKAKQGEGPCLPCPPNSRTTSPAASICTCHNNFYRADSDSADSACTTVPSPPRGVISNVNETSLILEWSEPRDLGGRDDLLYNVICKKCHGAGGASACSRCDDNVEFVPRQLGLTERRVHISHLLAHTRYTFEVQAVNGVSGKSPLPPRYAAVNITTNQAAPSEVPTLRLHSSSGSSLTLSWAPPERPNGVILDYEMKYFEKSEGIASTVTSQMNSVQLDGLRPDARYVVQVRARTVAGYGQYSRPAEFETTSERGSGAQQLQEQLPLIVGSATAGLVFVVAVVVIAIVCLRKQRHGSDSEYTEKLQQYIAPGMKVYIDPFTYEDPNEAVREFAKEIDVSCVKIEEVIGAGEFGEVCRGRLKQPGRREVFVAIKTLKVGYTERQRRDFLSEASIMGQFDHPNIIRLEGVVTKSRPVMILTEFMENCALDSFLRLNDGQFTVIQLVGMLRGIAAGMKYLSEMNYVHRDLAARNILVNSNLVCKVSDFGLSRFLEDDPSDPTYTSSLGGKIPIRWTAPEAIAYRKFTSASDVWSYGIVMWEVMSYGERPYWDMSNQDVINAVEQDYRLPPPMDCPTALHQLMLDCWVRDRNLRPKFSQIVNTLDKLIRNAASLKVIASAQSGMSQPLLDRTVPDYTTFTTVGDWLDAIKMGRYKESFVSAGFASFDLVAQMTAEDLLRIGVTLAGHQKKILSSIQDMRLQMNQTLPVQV

SMILES: Cc1n[nH]c2ccnc(NC3CCCCC3)c12
- inhibition [1]: 25%
- inhibition [2]: 45%
- inhibition [3]: 29%
- inhibition [4]: 46%
- inhibition [5]: 51%
- inhibition [6]: 0%
- inhibition [7]: 29%
- inhibition [8]: 17%
- inhibition [9]: 39%

SMILES: Cc1n[nH]c2ccnc(Nc3ccc4ncsc4c3)c12
- inhibition [4]: 35%
- inhibition [5]: 73%
- inhibition [7]: 24%
- inhibition [8]: 0%

SMILES: Cc1n[nH]c2ccnc(Nc3ccccc3F)c12
- inhibition [1]: 26%
- inhibition [2]: 54%
- inhibition [3]: 56%
- inhibition [4]: 68%
- inhibition [5]: 38%
- inhibition [6]: 23%
- inhibition [7]: 77%
- inhibition [8]: 0%
- inhibition [9]: 39%

SMILES: Cc1n[nH]c2ccnc(OC3CCCCC3)c12
- inhibition [1]: 61%
- inhibition [2]: 41%
- inhibition [3]: 82%
- inhibition [4]: 67%
- inhibition [5]: 73%
- inhibition [6]: 47%
- inhibition [7]: 66%
- inhibition [8]: 16%
- inhibition [9]: 92%
